Bioassay records from PubChem.
FXIa inh 1536 – inhibitors of human coagulation factor XIa. inhibition, % at 5 µM. purified FXIa, Boc-Glu-Ala-Arg-AMC fluorogenic substrate. hit rate 0.14% among 220,000;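 active means inhibition of at least 40%; inactive means inhibition below 40%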;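 further: fluorescence of freed AMC excited at 355 nm; 0% = enzyme without compound and 100% = no enzyme blank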
Target sequence (P03951 19-387 limits assumed): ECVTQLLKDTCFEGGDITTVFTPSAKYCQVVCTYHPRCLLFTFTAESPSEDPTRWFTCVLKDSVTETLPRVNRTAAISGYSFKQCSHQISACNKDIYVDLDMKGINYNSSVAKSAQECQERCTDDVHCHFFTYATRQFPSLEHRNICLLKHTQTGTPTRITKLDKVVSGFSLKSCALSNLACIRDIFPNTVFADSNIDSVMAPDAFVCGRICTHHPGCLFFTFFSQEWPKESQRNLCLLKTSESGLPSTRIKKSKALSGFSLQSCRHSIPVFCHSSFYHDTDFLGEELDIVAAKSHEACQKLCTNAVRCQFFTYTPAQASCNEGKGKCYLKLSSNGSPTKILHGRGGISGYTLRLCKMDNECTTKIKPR
Target sequence (P03951 388-625 limits assumed): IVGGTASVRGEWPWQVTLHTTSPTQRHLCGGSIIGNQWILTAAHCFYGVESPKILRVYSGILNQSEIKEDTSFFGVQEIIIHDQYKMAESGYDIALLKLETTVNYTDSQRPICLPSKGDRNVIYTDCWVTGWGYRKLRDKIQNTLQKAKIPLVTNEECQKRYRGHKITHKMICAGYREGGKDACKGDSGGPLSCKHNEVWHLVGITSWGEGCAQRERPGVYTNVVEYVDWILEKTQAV
Furin inhibitor – inhibitors of human furin | purified furin, fluorogenic substrate cleavage | inhibition, % at 20 µM or 30 µM | hit rate 0.061% among 220,000 | AID 463115; in the data active means inhibition above about 25%
Calb biofilm kill – mixtures killing C. albicans biofilm. inhibition, % at 7.6 µM. C. albicans biofilm persisters + clotrimazole, fluorescence viability; primary screen in compound mixtures of four per well. hit rate 0.02% among 120,000;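 active means inhibition above 30.3% in the primary screen of four-compound pools, then above 30% when the compound was retested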;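 further: compounds exposed to preformed 24 h biofilms for 48 h; 0% = untreated biofilm control and 100% = clotrimazole plus chlorhexidine kill blank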
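Incubation: 24 h biofilm formation, then 48 h compound exposure, 37 °C | Material: C. albicans biofilms | Buffer or medium: RPMI/MOPS medium, pH 7.0 | Measured by: 2-h Alamar Blue fluorescence, 535/590 nm excitation/emission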
KLK5 inh – kallikrein 5 (human) inhibition; Q9Y337; recombinant hK5, fluorogenic AMC substrate cleavage; inhibition, % at 5 µM; hit rate 0.59% among 210,000; AID 873;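 active means inhibition of 40% or more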;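 further: 0% = enzyme controls without compound and 100% = no-enzyme blanks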
Thrombin inh – blocks human thrombin protease activity; P00734; alpha-thrombin, Boc-VPR-AMC fluorogenic substrate cleavage; inhibition, % at 5 µM; hit rate 0.26% among 220,000;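 active means inhibition at or above 40%; inactive means inhibition below 40%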;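 further: 0% = enzyme with no compound and 100% = wells without enzyme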
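Material: Human alpha-thrombin protein | Buffer or medium: pH 7.5 Tris-saline with Tween 20 | Reagent: Boc-VPR-AMC substrate, 15 µM final | Schedule: Reaction at ambient temperature | Detection: AMC fluorescence at 355 nm excitation and 460 nm emission | Evaluation: Percent inhibition scaled between no-compound controls and no-enzyme blanks | Controls: no-compound enzyme wells and no-enzyme blanks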
FXIIa inh – inhibitors of human coagulation factor XIIa. P00748. purified FXIIa, Boc-QGR-AMC fluorogenic substrate, 2 h. inhibition, % at 5 µM. hit rate 0.3% among 220,000. AID 800; in the data active means inhibition above about 40%;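 further: 0% = enzyme with no compound and 100% = blank without enzyme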
* marks the source's active call; other numbers are inactive results; ? = inconclusive; . = no result given. Hits are enriched below; roughly 1.1% of the tested compounds scored in any of these assays.

SMILES	FXIa inh 1536	Furin inhibitor	Calb biofilm kill	KLK5 inh	Thrombin inh	FXIIa inh
COc1ccc(C(OC(=O)c2ccco2)C(=O)NC2CCCCC2)cc1OC (centres undefined)	7.9	1.3	.	83.1*	36.5	14.8
COc1ccccc1-n1c2c(cc(C(=O)N3CCC(C)CC3)c1=O)C(=O)CC(C)(C)C2	17.4	-1.2	.	52.3*	10.3	37.9
COc1ccc2nc(SCC(=O)NCC(F)(F)F)[nH]c2c1	17.6	-14.6	19.2	2.0	-10.5	9.4
O=C(c1nc2nc(-c3ccccc3)cc(C(F)(F)F)n2n1)N1CCCCC1	12.7	-20.3	.	63.8*	22.4	16.2
O=C(NCCN1CCOCC1)c1ccc(N2CCCC2)c([N+](=O)[O-])c1	-3.1	-26.0	11.6	9.3	-1.8	10.3
COc1ccc(Cn2c(=O)[nH]c3cc(C(=O)NCCc4ccc(S(N)(=O)=O)cc4)ccc3c2=O)cc1	-6.6	-30.3	1.3	-2.3	-12.2	4.7
CCc1ccc(C2CC(c3ccccc3)Nc3nc(N)nn32)cc1 (centres undefined)	9.9	-1.2	14.1	8.6	5.5	12.2
CC(NCc1ccccc1Cl)C(=O)Nc1ccc(C#N)cc1 (centres undefined)	-4.2	-15.3	8.3	-3.1	-4.7	3.9
CCOc1ccc(-c2nc(C#N)c(NCC(C)C)o2)cc1	-8.6	-15.2	.	150.8*	-3.3	-11.7
Cc1ccc(C)c(S(=O)(=O)N2CCCOC2CNC(=O)C(=O)NCc2cccnc2)c1 (centres undefined)	-7.7	-7.8	6.8	42.8*	12.6	34.1
COc1ccc(Cl)cc1NC(=O)Cc1c(F)cccc1Cl	-3.2	-8.2	10.5	-8.2	-4.7	4.2
Cc1cc(=O)oc2cc(NC(=O)C3CCCC3)ccc12	-6.2	-63.9	9.1	-23.4	-5.1	-6.5
CC1=C(C(N)=O)C(c2ccccn2)n2nc(-c3ccccc3Cl)nc2N1 (centres undefined)	5.7	-10.7	.	42.9*	36.1	30.0
CCOC(=O)c1c(NC(=O)COc2ncnc3ccccc23)sc(C)c1CC	2.8	-4.2	21.1	69.0*	34.3	24.4
O=C(c1ccc(NC(=S)NCc2ccco2)cc1)N1CCOCC1	-5.7	-16.5	14.9	-9.3	-4.2	0.7
O=C(COC(=O)c1cc(Br)ccc1O)Nc1cc(S(=O)(=O)N2CCCC2)ccc1Cl	-7.8	-23.1	19.3	-19.2	45.3*	0.9
C=CCN(c1ccccc1Cl)S(=O)(=O)c1cc(C(=O)N2CCCC2)ccc1Cl	1.5	-2.5	-3.4	-1.0	-13.0	9.6
O=C(Nc1ccc(N2CCOCC2)cc1)C1CCCN(S(=O)(=O)c2ccccc2)C1 (centres undefined)	-9.5	-7.8	.	-8.7	-2.3	5.4
CCN(CC)C(=O)/C(=C/c1cccc([N+](=O)[O-])c1)NC(=O)c1ccco1	-4.8	-8.0	11.3	-6.3	7.3	6.4
COc1ccc(C(=O)NCC(=O)OCC(=O)N2CCC(C)CC2)cc1OC	-3.8	-23.1	-2.9	-2.2	-7.1	3.4
COc1cc(/C=C(\C#N)C(=O)c2c[nH]c3ccccc23)cc(OC)c1O	8.6	-5.4	9.2	5.3	4.1	4.6
CCOC(=O)c1[nH]nc2c1C(=O)N(CC)C2=O	1.0	-20.3	.	-14.6	0.8	9.3
N/C(=N\OCc1ccccc1)c1nonc1N	0.2	-23.0	12.3	-7.3	-0.4	4.5
O=C(Cc1cccs1)NCc1cccc(F)c1	-3.7	-19.9	14.2	.	-5.2	1.3
O=C(O)CSc1nnc(-c2ccco2)o1	-5.4	-6.6	.	-16.8	-8.4	26.2
SMILES	FXIa inh 1536	Furin inhibitor	Calb biofilm kill	KLK5 inh	Thrombin inh	FXIIa inh
CN(Cc1ccon1)Cc1cn(C)nc1-c1cccc(Cl)c1	31.4	7.2	13.1	57.7*	23.3	22.9
Cn1cc(C(=O)NCc2cccnc2)c(=O)c2cc(S(=O)(=O)N3CCCCCC3)ccc21	0.2	-12.4	5.0	2.0	12.3	11.4
COc1ccc(Cl)cc1NC(=O)Nc1cn(C)nc1C	44.6*	-2.4	25.3	56.7*	6.2	20.7
CCOC(=O)c1cccc(NC(=O)CSc2nnc(-c3ccoc3C)n2CCOC)c1	22.0	-16.1	.	31.7	14.8	47.6*
Cc1ccc(OCC(=O)N2CCCCC2)c(Br)c1	-0.6	-20.1	.	48.4*	2.6	0.8
CC1=C(C#N)C(=O)N(C2CCS(=O)(=O)C2)C(=O)/C1=C\c1ccc(C)o1 (centres undefined)	-3.3	-8.1	?	-24.4	0.6	9.4
CC(C)Cc1nn2c(N)c(/C=C3\C=Nc4ccccc43)c(=O)nc2s1	3.6	-21.2	-7.4	1.5	-7.3	6.6
O=C(CNC(=O)c1ccc(N2C(=O)c3ccccc3C2=O)cc1)OCC(=O)c1ccccc1	8.0	-11.0	8.1	-18.6	-8.7	3.4
CC(C)(C)C1(O)CC(C(F)(F)F)=NN1C(=O)Cc1ccc([N+](=O)[O-])cc1 (centres undefined)	-0.6	-9.6	29.5	-1.2	-9.1	9.0
CCCCCC(=O)Nc1ccc2ccccc2c1	17.0	-8.1	-3.9	124.2*	26.6	21.9
O=C(NC(=S)Nc1cc(C(F)(F)F)ccc1N1CCOCC1)c1ccco1	7.3	-6.4	7.0	42.4*	10.6	28.0
COc1ccc(CC(=O)OCC(=O)Nc2ccc3c(c2)OCO3)cc1	30.3	-8.4	11.7	25.9	11.2	25.7
Nc1nc(-c2ccc(Cl)cc2)cc(C(F)(F)F)n1	8.8	-23.6	.	41.9*	10.1	16.0
CCc1ccc(NC(=S)N(Cc2cccc(Br)c2)CC2CCC(C(=O)O)CC2)cc1 (centres undefined)	25.1	-2.2	12.3	65.5*	8.5	23.1
CC1CC(C)(C)NC(=S)N1CC(=O)N1CCN(Cc2ccc3c(c2)OCO3)CC1 (centres undefined)	-0.9	-27.2	5.9	0.1	-0.5	10.1
COc1ccc(-n2c(SCC(=O)Nc3cc(C)on3)nc3c(c2=O)SCC3)cc1	11.8	-2.1	.	101.8*	22.2	17.7
COc1cc(C(=O)ON=C2C=C(C)C(=O)C(C)=C2)cc(OC)c1OC	-4.8	-25.1	12.2	-5.8	-3.7	90.1*
CCOc1ccc(N2CC(C(=O)Nc3c(C)n(C)n(-c4ccccc4)c3=O)CC2=O)cc1 (centres undefined)	-4.0	-18.6	10.0	-4.2	.	5.2
CN(Cc1cc2ccccc2[nH]c1=O)S(C)(=O)=O	-7.5	-2.5	.	46.9*	-3.7	1.3
Cc1ccc(-c2nc(NCc3ccco3)n(S(C)(=O)=O)n2)cc1	-3.1	-17.2	17.1	-11.1	2.6	5.1
O=C(Nc1ccc(F)cc1)Nc1cc(OCC(F)(F)F)cc(OCC(F)(F)F)c1	15.9	-23.8	14.6	29.9	24.7	55.3*
O=C(c1cc2ccccc2s1)N1CCOCC1	3.1	-12.7	14.3	-1.6	-6.5	7.1
CCn1cc(C(=O)NCc2ccco2)c(=O)c2cc(S(=O)(=O)N3CCCCCC3)ccc21	-1.8	2.8	.	-4.0	40.8*	15.9
O=C(COC(=O)COc1ccccc1Cl)Nc1ccccc1OC(F)F	-4.3	-5.5	.	26.1	22.2	99.9*
O=c1oc(-c2ccccc2NS(=O)(=O)c2ccc3ccccc3c2)nc2ccccc12	13.5	1.6	3.3	58.9*	27.5	10.7
CC(=O)Nc1cccc(/C(C)=N/NC(=S)NC(C)C)c1	-4.1	-12.0	3.9	-5.5	-5.5	1.7
Cc1ccccc1C([O-])=Nc1ccc[n+](-c2nc3ccccc3nc2NS(=O)(=O)c2ccccc2)c1	-3.0	-11.3	19.1	15.1	-3.3	3.7
